# What was measured:
# T47D [1] = assay: Cytotoxicity against human T47D cells after 48 hrs by SRB assay; type: functional; settings: for GI50: read-out: pGI50 (converted); for CC50: read-out: pLC50 (the source's name) (converted)
# LOX IMVI = assay: Growth inhibition of human LOXIMVI cells assessed as cell growth at 10^-8 M incubated for 48 hrs by sulforhodamine B assay relative to control; type: functional; settings: read-out: Activity
# HMEC-1 = assay: Antiproliferative activity against HMEC1 cells after 4 days by Coulter counter method; type: cell-based; settings: Homo sapiens, HMEC-1, 96 h
# In short: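 Primary HUVEC, primary HMVEC-d and the HMEC-1 line seeded at 20,000 cells/well in gelatin-coated plates in EC growth medium (EGM2). After overnight incubation, 5-fold compound dilutions added. Cells proliferated four days with compound, then trypsinized and counted by Coulter counter to derive IC₅₀.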
# SK-MEL-2 = assay: Cytotoxicity against human SK-MEL-2 cells after 48 hrs by SRB assay; type: functional; settings: SK-MEL-2, 48 h; for CC50: read-out: LC50 (the source's name)
# UACC-257 = assay: Growth inhibition of human UACC257 cells assessed as cell growth at 10^-6 M incubated for 48 hrs by sulforhodamine B assay relative to control; type: functional; settings: UACC-257, 48 h, read-out: Activity
# NCI-H226 = assay: Growth inhibition of human NCI-H226 cells assessed as cell growth at 10^-6 M incubated for 48 hrs by sulforhodamine B assay relative to control; type: functional; settings: NCI-H226, 48 h, read-out: Activity
# HOP-92 = assay: Growth inhibition of human HOP92 cells assessed as cell growth at 10^-6 M incubated for 48 hrs by sulforhodamine B assay relative to control; type: functional; settings: HOP-92, 48 h, read-out: Activity
# MDA-MB-231 [2] = assay: Growth inhibition of human MDA-MB-231 cells assessed as cell growth at 10^-7 M incubated for 48 hrs by sulforhodamine B assay relative to control; type: functional; settings: MDA-MB-231, 48 h, read-out: Activity
# Malme-3M = assay: Cytotoxicity against human MALME-3M cells after 48 hrs by SRB assay; type: functional
# K562 [3] = assay: Growth inhibition of human K562 cells assessed as cell growth at 10^-7 M incubated for 48 hrs by sulforhodamine B assay relative to control; type: functional; settings: K562, 48 h, read-out: Activity
# SF-295 = assay: Cytotoxicity against human SF295 cells after 48 hrs by SRB assay; type: functional; settings: SF-295, 48 h
# K562 [4] = assay: Growth inhibition of human K562 cells assessed as cell growth at 10^-6 M incubated for 48 hrs by sulforhodamine B assay relative to control; type: functional; settings: K562, 48 h, read-out: Activity
# HCC 2998 [5] = assay: Growth inhibition of human HCC2998 cells assessed as cell growth at 10^-7 M incubated for 48 hrs by sulforhodamine B assay relative to control; type: functional; settings: HCC 2998, 48 h, read-out: Activity
# NCI-H322M = assay: Growth inhibition of human NCI-H322M cells assessed as cell growth at 10^-6 M incubated for 48 hrs by sulforhodamine B assay relative to control; type: functional; settings: read-out: Activity
# CCRF-CEM = assay: Growth inhibition of human CCRF-CEM cells assessed as cell growth at 10^-4 M incubated for 48 hrs by sulforhodamine B assay relative to control; type: functional; settings: read-out: Activity
# A549 = assay: Growth inhibition of human A549/ATCC cells assessed as cell growth at 10^-7 M incubated for 48 hrs by sulforhodamine B assay relative to control; type: functional; settings: A549, 48 h, read-out: Activity
# MDA-MB-231 [6] = assay: Growth inhibition of human MDA-MB-231 cells assessed as cell growth at 10^-6 M incubated for 48 hrs by sulforhodamine B assay relative to control; type: functional; settings: MDA-MB-231, 48 h, read-out: Activity
# HeLa = assay: Antiproliferative activity against human HeLa cells after 72 hrs by Coulter counter method; type: functional, cell-based
# In short: (§1)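 Cell count assay in 96-well microtiter plates; (5–7.5) × 10⁴ tumor cells per well plus test compound. Cells proliferated at 37 °C in humidified CO₂-controlled atmosphere, 48 h for murine leukemia L1210, 72 h for human lymphocytic CEM and cervix carcinoma HeLa. Counted by Coulter counter; IC₅₀ is the concentration that inhibits proliferation by 50%.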
# NCI-H23 = assay: Growth inhibition of human NCI-H23 cells assessed as cell growth at 10^-5 M incubated for 48 hrs by sulforhodamine B assay relative to control; type: functional; settings: NCI-H23, 48 h, read-out: Activity
# NCI/ADR-RES [7] = assay: Growth inhibition of human NCI/ADR-RES cells assessed as cell growth at 10^-4 M incubated for 48 hrs by sulforhodamine B assay relative to control; type: functional; settings: read-out: Activity
# SW-620 = assay: Growth inhibition of human SW620 cells assessed as cell growth at 10^-8 M incubated for 48 hrs by sulforhodamine B assay relative to control; type: functional; settings: SW-620, 48 h, read-out: Activity
# NCI-H522 = assay: Cytotoxicity against human NCI-H522 cells after 48 hrs by SRB assay; type: functional; settings: NCI-H522, 48 h; for CC50: read-out: LC50 (the source's name)
# MDA-MB-435 = assay: Growth inhibition of human MDA-MB-435 cells assessed as cell growth at 10^-5 M incubated for 48 hrs by sulforhodamine B assay relative to control; type: functional; settings: MDA-MB-435, 48 h, read-out: Activity
# NCI/ADR-RES [8] = assay: Growth inhibition of human NCI/ADR-RES cells assessed as cell growth at 10^-5 M incubated for 48 hrs by sulforhodamine B assay relative to control; type: functional; settings: read-out: Activity
# HCC 2998 [9] = assay: Cytotoxicity against human HCC2998 cells after 48 hrs by SRB assay; type: functional; settings: HCC 2998, 48 h
# L1210 = assay: Antiproliferative activity against mouse L1210 cells after 48 hrs by Coulter counter method; type: functional, cell-based; settings: L1210, 48 h; in short: as §1
# SK-OV-3 = assay: Growth inhibition of human SKOV3 cells assessed as cell growth at 10^-8 M incubated for 48 hrs by sulforhodamine B assay relative to control; type: functional; settings: SK-OV-3, 48 h, read-out: Activity
# MOLT-4 = assay: Growth inhibition of human MOLT4 cells assessed as cell growth at 10^-5 M incubated for 48 hrs by sulforhodamine B assay relative to control; type: functional; settings: MOLT-4, 48 h, read-out: Activity
# T47D [10] = assay: Growth inhibition of human T47D cells assessed as cell growth at 10^-7 M incubated for 48 hrs by sulforhodamine B assay relative to control; type: functional; settings: read-out: Activity
# HL-60(TB) = assay: Growth inhibition of human HL-60(TB) cells assessed as cell growth at 10^-5 M incubated for 48 hrs by sulforhodamine B assay relative to control; type: functional; settings: HL-60, 48 h, read-out: Activity
# [11] = read-out: LC50 (the source's name)
# [12] = read-out: pLC50 (the source's name) (converted)
smiles,measurement,setting,value
C#C[C@@]1(O)[C@@H](CO)O[C@@H](n2cc(I)c3c(N)ncnc32)[C@@H]1O,TGI,T47D [1]; read-out: TGI,0.051 to 0.315 µM
same,GI50,T47D [1],< 0.01 µM
same,CC50,T47D [1],> 100 µM
same,growth at 0.01 µM,LOX IMVI,85 to 93%
same,IC50,HMEC-1,0.018 µM
same,GI50,SK-MEL-2; read-out: GI50,0.177 to 0.321 µM
same,CC50,SK-MEL-2,7.77 to 100 µM
same,TGI,SK-MEL-2; read-out: TGI,1.59 to 1.95 µM
same,growth at 1 µM,UACC-257,72 to 79%
same,growth at 1 µM,NCI-H226,57 to 70%
same,growth at 1 µM,HOP-92,10%
same,growth at 0.1 µM,MDA-MB-231 [2],60%
same,GI50,Malme-3M; read-out: GI50,0.525 to 1.3 µM
same,CC50,Malme-3M; [11],> 100 µM
same,TGI,Malme-3M; read-out: TGI,2.76 to 4.16 µM
same,growth at 0.1 µM,K562 [3],35 to 41%
same,GI50,SF-295; read-out: GI50,0.251 to 0.432 µM
same,CC50,SF-295; [11],> 100 µM
same,TGI,SF-295; read-out: TGI,3.77 µM
same,TGI,SF-295; read-out: pTGI (converted),3.8 µM
same,growth at 1 µM,K562 [4],17 to 22%
same,growth at 0.1 µM,HCC 2998 [5],70 to 75%
same,growth at 1 µM,NCI-H322M,37 to 44%
same,growth at 100 µM,CCRF-CEM,2 to 8%
same,growth at 0.1 µM,A549,69 to 80%
same,growth at 1 µM,MDA-MB-231 [6],17 to 27%
same,IC50,HeLa,0.18 µM
same,growth at 10 µM,NCI-H23,-16%
same,growth at 100 µM,NCI/ADR-RES [7],-2%
same,growth at 0.01 µM,SW-620,85 to 86%
same,GI50,NCI-H522; read-out: GI50,0.0648 to 0.152 µM
same,CC50,NCI-H522,> 100 µM
same,TGI,NCI-H522; read-out: TGI,0.516 to 0.698 µM
same,growth at 10 µM,MDA-MB-435,3 to 4%
same,growth at 10 µM,NCI/ADR-RES [8],-4%
same,GI50,HCC 2998 [9]; read-out: GI50,0.221 to 0.267 µM
same,CC50,HCC 2998 [9]; [11],> 100 µM
same,TGI,HCC 2998 [9]; read-out: TGI,2.6 to 3.47 µM
same,IC50,L1210,0.056 µM
same,growth at 0.01 µM,SK-OV-3,60 to 85%
C#C[C@@]1(O)[C@@H](CO)O[C@@H](n2cc(F)c3c(N)ncnc32)[C@@H]1O,TGI,T47D [1]; read-out: TGI,0.77 µM
same,GI50,T47D [1],0.214 µM
same,CC50,T47D [1],20 µM
same,TGI,T47D [1]; read-out: pTGI (converted),0.776 µM
same,growth at 0.01 µM,LOX IMVI,96%
same,IC50,HMEC-1,0.061 µM
same,CC50,SK-MEL-2,> 100 µM
same,TGI,SK-MEL-2; read-out: TGI,2.87 µM
same,GI50,SK-MEL-2; read-out: pGI50 (converted),0.447 µM
same,TGI,SK-MEL-2; read-out: pTGI (converted),2.88 µM
same,growth at 1 µM,UACC-257,34%
same,growth at 1 µM,NCI-H226,32%
same,growth at 10 µM,MOLT-4,2%
same,growth at 1 µM,HOP-92,24%
same,growth at 0.1 µM,MDA-MB-231 [2],88%
same,growth at 0.1 µM,T47D [10],80%
same,TGI,Malme-3M; read-out: TGI,1.81 µM
same,GI50,Malme-3M; read-out: pGI50 (converted),0.363 µM
same,CC50,Malme-3M; [12],> 100 µM
same,TGI,Malme-3M; read-out: pTGI (converted),1.82 µM
same,growth at 0.1 µM,K562 [3],78%
same,TGI,SF-295; read-out: TGI,2.33 µM
same,GI50,SF-295; read-out: pGI50 (converted),0.646 µM
same,CC50,SF-295; [12],6.76 µM
same,TGI,SF-295; read-out: pTGI (converted),2.34 µM
same,growth at 1 µM,K562 [4],16%
same,growth at 0.1 µM,HCC 2998 [5],97%
same,growth at 1 µM,NCI-H322M,31%
same,growth at 100 µM,CCRF-CEM,1%
same,growth at 0.1 µM,A549,92%
same,growth at 1 µM,MDA-MB-231 [6],22%
same,IC50,HeLa,0.15 µM
same,growth at 10 µM,NCI-H23,-4%
same,growth at 100 µM,NCI/ADR-RES [7],-6%
same,growth at 0.01 µM,SW-620,97%
same,GI50,NCI-H522; read-out: GI50,0.18 µM
same,CC50,NCI-H522,> 100 µM
same,TGI,NCI-H522; read-out: TGI,0.929 µM
same,GI50,NCI-H522; read-out: pGI50 (converted),0.178 µM
same,TGI,NCI-H522; read-out: pTGI (converted),0.933 µM
same,growth at 10 µM,HL-60(TB),-17%
same,growth at 10 µM,MDA-MB-435,-26%
same,TGI,HCC 2998 [9]; read-out: TGI,2.82 µM
same,GI50,HCC 2998 [9]; read-out: pGI50 (converted),0.603 µM
same,CC50,HCC 2998 [9]; [12],15.8 µM
same,TGI,HCC 2998 [9]; read-out: pTGI (converted),2.82 µM
same,IC50,L1210,0.035 µM
same,growth at 0.01 µM,SK-OV-3,96%

# — ChEMBL document CHEMBL4270599, “Synthesis of a 3'-C-ethynyl-β-d-ribofuranose purine nucleoside library: Discovery of C7-deazapurine analogs as potent antiproliferative nucleosides” (Eur J Med Chem, 2018)
